Assay outcomes as filed in PubChem BioAssay.
GASC-1 inh – inhibitors of human GASC-1 (JMJD2C) demethylase; Q9H3R0; GST-JMJD2C(1-420) H3K9me3 demethylation, DELFIA europium; inhibition, % at 2.35 µM; 0.069% of 330,000 active;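 active = more than half of a compound's replicate wells show inhibition beyond 50%, single wells judged on their own value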;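 note: signal counts dimethyl H3K9 product captured on neutravidin plate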
Target sequence (Q9H3R0 1-420 limits assumed): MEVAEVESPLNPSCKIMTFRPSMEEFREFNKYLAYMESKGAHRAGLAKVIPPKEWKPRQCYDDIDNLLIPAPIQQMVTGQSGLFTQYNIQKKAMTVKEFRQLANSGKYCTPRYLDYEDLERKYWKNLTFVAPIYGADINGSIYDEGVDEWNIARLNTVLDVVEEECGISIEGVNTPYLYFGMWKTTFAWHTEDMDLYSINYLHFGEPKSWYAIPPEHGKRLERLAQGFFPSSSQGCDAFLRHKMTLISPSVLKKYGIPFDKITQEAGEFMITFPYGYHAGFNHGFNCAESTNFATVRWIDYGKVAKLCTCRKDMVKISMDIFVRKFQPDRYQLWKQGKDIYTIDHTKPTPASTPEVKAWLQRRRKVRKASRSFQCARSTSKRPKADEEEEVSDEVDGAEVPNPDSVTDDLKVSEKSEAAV
SR-BI DiI inh – mouse SR-BI HDL lipid transfer inhibition | ldlA[mSR-BI] CHO cells, DiI-HDL uptake fluorescence, 3 h | inhibition, % at 12.5 µM | 0.96% of 320,000 active | AID 488896;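 active = mean replicate inhibition of at least 70% and a set share of replicates each scoring 70 or more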
SR-BI DiI-HDL act – activators of SR-BI mediated HDL lipid uptake. activation, % at 12.5 µM. 0.096% of 320,000 active. CHO ldlA[mSR-BI] cells, DiI-HDL uptake fluorescence, 3 h; 100 = double the neutral-control signal. AID 504775;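 active = mean replicate activation of at least 60% and every replicate at or above 60%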
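system = CHO ldlA[mSR-BI] cells, LDL receptor-null, SR-BI overexpressing | medium = Ham's F12 with 0.5% BSA, HEPES 25 mM, pH 7.4 | probe or stimulus = DiI-HDL 10 µg/mL | compound dosing = single-point compound dose | incubation = compound exposure 3 h, 37 °C | technique = DiI fluorescence, bottom read | read-out = cell-associated DiI fluorescence as measure of HDL uptake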
AHR activator – activators of human aryl hydrocarbon receptor | 2.5% of 320,000 active | P35869 | AHR-responsive luciferase reporter cells, luminescence | AID 2796 | activation, % at 5 µM; in the data active = activation above about 47%
GAA850 FXN act – activators of GAA850 frataxin (FXN) promoter; HEK293 lucGAA850 FXN promoter luciferase reporter, 24 h; percent of 10 µM SAHA response; 0.56% of 360,000 active; activation, % at 6 µM;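 active = activation above the average of all compounds screened plus 3 SD, cutoff fixed separately per campaign, cut at about 7.5% in these data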
GAA30 FXN cntr – activates GAA30 frataxin promoter, counter-screen for GAA850 activators; shares compounds with GAA850 FXN act; HEK293 lucGAA30 FXN promoter luciferase, 24 h; DMSO = 0%, 5 µM ipriflavone = 100%; activation, % at 6 µM; 66% of 1,900 active;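 active = mean activation above the mean of solvent-only control wells plus 3 SD, cut at about 22% in these data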;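 note: counterscreen of GAA850 promoter hits where activity marks nonselective or luminescence artifacts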
FXN GAA850 conf – confirmation of GAA850 frataxin (FXN) promoter activators. shares compounds with GAA850 FXN act. HEK293 lucGAA850 FXN promoter luciferase reporter, 24 h; 100% = activation by SAHA. activation, % at 6 µM. 86% of 1,900 active;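 active = mean activation above a set limit taken from the primary screen, cut at about 8% in these data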
Hits are given with their value; . = inactive; / = not tested or not shown. The list is not random: actives were taken first. Their share in the collection is about 3.7%.

SMILES	GASC-1 inh	SR-BI DiI inh	SR-BI DiI-HDL act	AHR activator	GAA850 FXN act	GAA30 FXN cntr	FXN GAA850 conf
COCCOC(=O)c1c(C)oc2ccc(NS(=O)(=O)c3cccs3)cc12	.	.	.	.	8.6	.	.
Nc1nc(Nc2ccccc2)nc(N2CCCC2)c1[N+](=O)[O-]	.	.	.	.	11.2	74.9	38.8
Cc1cc(-c2nnco2)c(C)n1-c1ccc(F)cc1	.	.	.	.	7.7	53.0	22.0
Cc1ccc(-n2c(C)nn(CCOc3ccccc3)c2=O)cc1	.	.	.	.	9.3	98.3	27.1
COc1ccc2sc(-c3ccc(SC)cc3)c(C#CC(C)(C)O)c2c1	.	.	.	.	7.8	37.3	26.1
C=CCn1c(-c2cccs2)nc2nc3ccccc3nc21	.	.	.	70	8.1	80	24
CCC(=O)N1CCN(c2ccc(NC(=O)c3ccc([N+](=O)[O-])o3)cc2Cl)CC1	.	.	.	/	9.3	42	26
CC(=O)N1CCN(c2ccc(NC(=O)c3ccc([N+](=O)[O-])o3)cc2Cl)CC1	.	/	/	.	7.7	41	28
CCOc1ccc(-n2c(SCC(=O)N3CCC(C(=O)O)CC3)nc3ccccc3c2=O)cc1	.	.	.	.	.	/	/
COc1ccc([C@@H]2[C@@H]3C(=O)N(C(C)(C)C)C(=O)[C@@H]3[C@]3(CC(C)C)C(=O)N(c4cccc(Br)c4)C(=O)N23)cc1	.	.	.	.	17	27	14
Cn1/c(=N/N=C/c2ccc(N3CCOCC3)cc2)sc2ccccc21	.	.	.	.	.	/	/
Cc1cccc(-c2nc3c(s2)CCc2onc(-c4ccc(Br)cc4)c2-3)c1	.	.	.	.	.	/	/
Cc1cc(=O)oc2cc(OCC(=O)NCCCn3ccnc3)ccc12	.	.	.	.	.	/	/
Cc1ccc2nc(SCC(=O)NCc3ccco3)c(C#N)cc2c1	.	.	.	.	8.3	79.8	26.8
COc1ccc(C=NNC(=S)NN=Cc2ccc(OC)c(OC)c2)cc1OC	/	.	.	/	8.7	87.2	30.5
Cc1ccc(NC(=O)CCc2c(C)nn(-c3ccc(N4CCCCC4)nn3)c2C)cc1C	.	.	.	.	.	/	/
C[C@H](CO)N1C[C@H](C)[C@H](CN(C)S(=O)(=O)c2ccccc2)Oc2ccc(NC(=O)NC3CCCCC3)cc2CC1=O	/	.	.	.	8.5	.	9.2
Cc1cc(N2CC(C(=O)Nc3nccs3)CC2=O)ccc1C(C)C (stereo not given)	.	.	.	.	.	/	/
CCOC(=O)NC(=O)CSc1nc(C)cc(C)c1C#N	.	.	.	.	8.2	103	30
COc1cccc(CC(=O)OCC(=O)N(C)CC(=O)Nc2ccc(Cl)c(C(F)(F)F)c2)c1	.	.	.	.	.	/	/
COc1ccc([C@@H]2[C@@H]3C(=O)N(C(C)(C)C)C(=O)[C@@H]3[C@]3(CC(C)C)C(=O)N(c4ccccc4)C(=O)N23)cc1	.	.	.	.	15	40	18
Cc1ccc(S(=O)(=O)Cn2nnnc2C(C(C)C)N2CCc3ccccc3C2)cc1 (stereo not given)	.	.	.	.	10.1	.	7.7
Cc1cccc(/C=C/c2nc3ccccc3c(=O)[nH]2)c1	.	.	.	.	.	/	/
CCOC(=O)c1sc(-c2ccccc2)cc1N	.	.	.	.	8.9	86.6	23.2
CC(C)(C)c1ccc(OCCn2ccccc2=O)cc1	.	.	.	.	8.5	100	41
SMILES	GASC-1 inh	SR-BI DiI inh	SR-BI DiI-HDL act	AHR activator	GAA850 FXN act	GAA30 FXN cntr	FXN GAA850 conf
Cc1nccn1CCC(=O)Nc1ccc(Cl)cc1	.	/	/	.	.	/	/
COCCNC(=O)c1cc(-c2cccs2)on1	.	/	/	.	15	145	70
O=C1CN(c2nc(-c3cccs3)nc3sc4c(c23)CCCC4)CCN1	.	.	.	.	9.3	49.3	23.0
CS/C(N)=N/N=C/c1cc(C)ccc1O	.	/	/	.	8.6	122.2	37.9
Cc1ccc(N2C(=O)N3[C@H](c4ccc(F)cc4)[C@@H]4C(=O)N(C5CCCCC5)C(=O)[C@@H]4[C@]3(C)C2=O)cc1	.	.	.	.	13	.	.
CCOC(=O)c1cnc(-c2ccccc2)nc1N(C)C	.	.	.	.	8.7	120	41
O=C(N/N=C\c1ccco1)Nc1cccc(Cl)c1	.	.	.	52	9.0	103	38
CC(=O)N1NC(=Nc2ccccc2)SC1(C)C	.	.	.	.	.	/	/
O=C(CN1CCN(C(=O)C2CC2)CC1)Nc1cc(C(F)(F)F)cc(C(F)(F)F)c1	.	.	.	.	.	/	/
C/C(=N\NC(=O)c1c(Cl)cnn1C)c1ccc(NC(=O)c2ccncc2)cc1	.	.	.	.	.	/	/
O=C(COC(=O)c1ccccn1)c1ccc([N+](=O)[O-])cc1	.	.	.	.	.	/	/
CC(C)(C)c1ccc2c(c1)C(=O)c1ccccc1C2=O	.	.	.	.	7.9	111	38
NC1=NC(c2cn[nH]c2-c2ccc(F)cc2)n2c(nc3ccccc32)N1 (stereo not given)	.	/	/	.	/	/	/
O=C(Nc1nc2ccccc2[nH]1)C1CCCC1	.	.	.	.	10.1	85.8	26.4
CCN(CC)c1ccc(NC(=O)c2cccnc2)cc1	.	/	/	.	.	/	/
Cc1ccc(-c2n[nH]c(Cc3ccccc3)n2)cc1	.	.	.	.	.	/	/
CCCC(=O)Nc1ccc(-c2nc3cc(C)c(C)cc3o2)cc1	.	.	.	.	9.8	108	48
Cc1ccc2nc(SCc3nnc(-c4ccccc4)o3)[nH]c2c1	.	.	.	.	.	/	/
C[C@H]1CN([C@@H](C)CO)C(=O)CCCn2nncc2CO[C@H]1CN(C)C(=O)Nc1ccc2c(c1)OCO2	/	/	/	/	.	/	/
Oc1cccc(C=NN=C2c3ccccc3-c3ccccc32)c1	/	.	.	/	.	/	/
CCN(CC(=O)Nc1ccc(C(=O)OC)cc1)C1CCCCC1	.	/	/	.	.	/	/
COc1cc(CNc2ccc3[nH]c(=O)[nH]c3c2)ccc1OCc1ccccc1Cl	.	.	.	.	7.9	36	20
